Laboratory results reported in ChEMBL document CHEMBL2331332 (J Med Chem, 2013).

Assays:
[1] = molecular target: T1, Prostaglandin E synthase (Homo sapiens, UniProt O14684); assay: Inhibition of full-length microsomal PGES-1 (unknown origin) expressed in Escherichia coli Rosetta(DE3) using PGH2 as substrate assessed as inhibition of PGH2 conversion to PGE2 incubated 15 mins prior to substrate addition measured after 1 min by EIA
T1 sequence (O14684 whole entry): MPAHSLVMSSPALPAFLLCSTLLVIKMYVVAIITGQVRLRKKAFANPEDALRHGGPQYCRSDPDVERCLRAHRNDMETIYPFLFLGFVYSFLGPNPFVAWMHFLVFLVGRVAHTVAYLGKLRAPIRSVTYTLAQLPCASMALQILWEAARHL
How it was run: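 Reactions used 2.5 mM cofactor and 17 μM PGH2 for 1 min at 4 °C, then were stopped, and PGE2 was quantified by EIA. IC50 came from dose-response curves. Mean ± SEM, n = 3.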

[2] = molecular target: T2, Polyunsaturated fatty acid 5-lipoxygenase (Homo sapiens) (UniProt P09917); assay: Inhibition of 5-LOX-mediated LTB4 formation in human whole blood at 10 uM incubated for 20 mins prior to substrate addition measured after 0.5 hrs by EIA in presence of calcium ionophore A23187
T2 sequence (whole entry): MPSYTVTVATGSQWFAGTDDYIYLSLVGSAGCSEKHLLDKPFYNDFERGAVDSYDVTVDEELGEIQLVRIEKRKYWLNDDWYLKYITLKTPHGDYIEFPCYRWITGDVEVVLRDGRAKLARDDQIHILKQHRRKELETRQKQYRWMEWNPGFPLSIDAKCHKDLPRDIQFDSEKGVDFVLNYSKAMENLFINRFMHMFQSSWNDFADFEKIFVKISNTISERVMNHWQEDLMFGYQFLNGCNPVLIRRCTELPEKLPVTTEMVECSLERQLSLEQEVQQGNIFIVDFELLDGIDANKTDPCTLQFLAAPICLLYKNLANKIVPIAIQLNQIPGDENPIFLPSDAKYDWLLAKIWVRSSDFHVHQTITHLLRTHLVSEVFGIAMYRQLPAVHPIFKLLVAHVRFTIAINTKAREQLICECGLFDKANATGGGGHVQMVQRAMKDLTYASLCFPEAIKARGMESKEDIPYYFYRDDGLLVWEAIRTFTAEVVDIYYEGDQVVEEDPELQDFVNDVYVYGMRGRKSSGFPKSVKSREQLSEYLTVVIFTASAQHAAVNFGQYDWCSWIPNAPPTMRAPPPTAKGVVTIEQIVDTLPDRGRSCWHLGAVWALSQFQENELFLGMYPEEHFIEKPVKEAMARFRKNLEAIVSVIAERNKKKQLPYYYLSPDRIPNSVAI
How it was run: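 Human whole blood was stimulated with calcium ionophore A23187 (final 20 μg/mL) for 0.5 h at 37 °C to induce LTB4 formation. Compounds were tested at 10 μM.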

[3] = molecular target: T1, Prostaglandin E synthase; assay: Inhibition of PGES-1 in human whole blood assessed as LPS-induced PGE2 formation incubated for 15 mins prior to LPS addition measured after 24 hrs by EIA
How it was run: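 Fresh heparinized blood came from healthy volunteers free of NSAIDs for at least 14 days. It was preincubated 15 min at 37 °C with compound or DMSO vehicle. LPS (final 100 μg/mL) was then added for 24 h at 37 °C. Plasma was obtained by centrifugation at 4 °C, and PGE2 was read by EIA.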

[4] = tested on: Prostaglandin G/H synthase 2 (COX-2); assay: Inhibition of COX-2 (unknown origin)-mediated TMPD oxidation using PGG2 as substrate at 100 uM incubated 15 mins prior to substrate addition measured after 36 secs by spectrophotometric analysis; details: Homo sapiens
[5] = tested on: Prostaglandin G/H synthase 1 (COX-1); assay: Inhibition of COX-1 (unknown origin)-mediated TMPD oxidation using PGG2 as substrate at 100 uM incubated 15 mins prior to substrate addition measured after 36 secs by spectrophotometric analysis; details: Homo sapiens
[6] = molecular target: T2, Polyunsaturated fatty acid 5-lipoxygenase (Homo sapiens); assay: Inhibition of 5-LOX (unknown origin) at 10 uM by human whole blood LTB4 assay

| SMILES | IC50 [1] [µM] | IC50 [3] [µM] | other results |
| --- | --- | --- | --- |
| CCn1c(CNc2ccc(C)cc2C)nnc1SCC(=O)Nc1ccc(C)cc1 | 5.1 | – | – |
| CCn1c(CNc2ccc(C)cc2C)nnc1SCC(=O)c1ccc(C)cc1 | 7.5 | – | – |
| Cc1ccc([N+](=O)[O-])cc1NC(=O)CSc1nnc(CNc2ccc(Cl)cc2)n1C | 0.033 | – | – |
| Cc1ccc([N+](=O)[O-])cc1NC(=O)CSc1nnc(-c2ccccc2C)n1C | 54.5 | – | – |
| Clc1ccc(/C=C/c2cc(-c3ccc(-c4ccccc4)cc3)nc3ccc4ccccc4c23)cc1 | 0.0065 | 8.5 | inhibition [2]: < 1%; inhibition [4]: 1.8%; inhibition [5]: < 1%; inhibition [6]: 10% |
| COc1cc(NC(=O)c2nn3c(C(F)(F)F)cc(-c4ccc(Br)cc4)nc3c2Cl)cc([N+](=O)[O-])c1 | 0.0097 | 8.5 | inhibition [2]: < 1%; inhibition [4]: -2.2%; inhibition [5]: < 1%; inhibition [6]: 39% |
| O=C(CSc1nnc(-c2ccccc2)c(-c2ccccc2)n1)c1cccs1 | 9.6 | – | – |
| O=C(CSc1nnc(-c2ccccc2)c(-c2ccccc2)n1)C12CC3CC(CC(C3)C1)C2 | 13.9 | – | – |
| CC1=NN(c2ccc([N+](=O)[O-])cc2)C(=O)/C1=N\Nc1ccccc1C(=O)O | 0.01 | 17 | inhibition [2]: < 1%; inhibition [4]: 2.5%; inhibition [5]: 1%; inhibition [6]: 10% |
| Cc1ccc2[nH]c3c(c2c1)CCC/C3=N\N=C1/CCCc2c1[nH]c1ccc(C)cc21 | 5 | > 200 | – |
| Cc1ccc(-c2nnc(SCC(=O)c3ccc(CC(N)=O)s3)nc2-c2ccc(C)cc2)cc1 | 0.64 | – | – |
| Cc1cccc(C)c1NCc1nnc(SCC(=O)Nc2ccc(F)cc2)n1-c1ccccc1 | 9.2 | – | – |
| CC(C)(C)C(=O)CSc1nnc(-c2ccccc2)c(-c2ccccc2)n1 | 17.8 | – | – |
| Cc1ccc(-c2nnc(SCC(=O)c3c[nH]c4ccccc34)nc2-c2ccc(C)cc2)cc1 | 0.48 | – | – |
| CCCCCCCCCSc1nnc(-c2ccc(OC)cc2)c(-c2ccc(OC)cc2)n1 | 32.9 | – | – |
| COc1ccc(OC)c(NC(=O)CSc2nnc(CNc3c(C)cccc3C)n2C)c1 | 0.93 | – | – |
| C=CCn1c(CNc2c(C)cccc2C)nnc1SCC(=O)Nc1ccccc1C | 12.6 | – | – |
| O=C(CCCSc1nnc(-c2ccccc2)c(-c2ccccc2)n1)c1ccccc1 | 50.8 | – | – |
| Cc1ccc(N2CCn3c(SCC(=O)Nc4cc(C)ccc4C)nnc32)cc1 | > 100 | – | – |
| O=C1COc2ccc(C(=O)CSc3nnc(-c4ccccc4)c(-c4ccccc4)n3)cc2N1 | 0.29 | – | – |
| Cc1ccc(C(=O)O)cc1-c1ccc(/C=C2\SC(=O)N(CC(=O)Nc3ccccc3)C2=O)o1 | 1.2 | 160 | – |
| COc1cc(-c2cc(C(=O)O)c3c(ccc4ccccc43)n2)ccc1OCCCC#N | 0.0011 | 4.4 | inhibition [2]: < 1%; inhibition [4]: 1%; inhibition [5]: 4.1%; inhibition [6]: < 1% |
| C/C(=N\NC(=O)c1ccc([N+](=O)[O-])c(C)c1)c1cccc(NC(=O)COc2ccc(Cl)cc2Cl)c1 | 0.057 | 66 | – |
| Cc1nc2sc3c(c2c(=O)n1/N=C/c1cc([N+](=O)[O-])cc([N+](=O)[O-])c1O)CCCC3 | 1.8 | 130 | – |
| CC1=NN(c2ccc(Cl)c(Cl)c2)C(=O)/C1=C/c1cc(Br)ccc1OCC(=O)O | 0.17 | 18.5 | – |
| CCOC(=O)c1ccc(NC(=O)CSc2nnc(CNc3c(C)cccc3C)n2C)cc1 | 5.4 | – | – |
| O=C(COC(=O)c1ccc2c(c1)C(=O)N(c1ccc(Oc3ccccc3)cc1)C2=O)c1ccc(Br)cc1 | 1.7 | 200 | – |
| Cc1ccc([N+](=O)[O-])cc1NC(=O)CSc1nnc(CC(=O)Nc2ccccc2)n1C | 0.1 | – | – |

| SMILES | IC50 [1] [µM] | IC50 [3] [µM] | other results |
| --- | --- | --- | --- |
| CCn1c(CNC(=O)c2ccc(C)cc2)nnc1SCC(=O)Nc1cc([N+](=O)[O-])ccc1C | 0.054 | – | – |
| Cc1ccc([N+](=O)[O-])cc1NC(=O)CSc1nnc(Cc2ccccc2)n1C | 0.8 | – | – |
| COc1ccc(-c2nnc(SCC(=O)Nc3ccc(Cl)cc3)nc2-c2ccc(OC)cc2)cc1 | 3.1 | – | – |
| COc1ccc(C(=O)CSc2nnc(-c3ccc(OC)cc3)c(-c3ccc(OC)cc3)n2)cc1 | 1 | – | – |
| O=C(N/N=C/c1ccc([N+](=O)[O-])cc1)c1cc(OCc2ccccc2)c(OCc2ccccc2)c(OCc2ccccc2)c1 | 0.1 | 200 | – |
| O=C(CSc1nc(-c2ccccc2)c(-c2ccccc2)[nH]1)c1ccccc1 | 10.4 | – | – |
| Cc1ccc([N+](=O)[O-])cc1NC(=O)CSc1nnc(CNC(=O)COc2c(C)cccc2C)n1C | 0.71 | – | – |
| O=C(CSc1nnc(-c2ccccc2)c(-c2ccccc2)n1)c1c[nH]c2ccccc12 | 0.5 | – | – |
| C=CCn1c(SCC(=O)c2ccc3c(c2)Cc2ccccc2-3)nnc1-c1ccc(OC)cc1 | 0.91 | – | – |
| Cc1[nH]c2ccccc2c1C(=O)C(C)Sc1nnc(-c2ccccc2)c(-c2ccccc2)n1 (configuration not stated) | 2.1 | – | – |
| C=CCSc1nnc2c(n1)OC(c1ccc(-c3cccc([N+](=O)[O-])c3)o1)Nc1ccccc1-2 (configuration not stated) | 1.6 | > 200 | – |
| Cc1ccc([N+](=O)[O-])cc1NC(=O)CSc1nnc(CSCc2ccccc2)n1C | 0.24 | – | – |
| CCn1c2ccccc2c2cc(-c3cc(C(=O)O)c4c(ccc5ccccc54)n3)ccc21 | 0.1 | > 200 | – |
| COc1ccc(CN2C(=O)/C(=C/c3ccc(OCc4ccc([N+](=O)[O-])cc4)c(Br)c3)S/C2=N\c2ccccc2)cc1 | 0.038 | 120 | – |
| Clc1ccc(CSc2nnc(-c3ccccc3)c(-c3ccccc3)n2)cc1 | > 100 | – | – |
| Cc1ccc([N+](=O)[O-])cc1NC(=O)CSc1nnc(CNc2c(C)cccc2C)n1C | 0.0093 | 0.7 | inhibition [2]: < 1%; inhibition [4]: < 1%; inhibition [5]: < 1%; inhibition [6]: 8% |
| COc1ccc(C(=O)CSc2nnc(-c3ccco3)c(-c3ccco3)n2)cc1 | 5 | – | – |
| Cc1ccc(Cl)c(NC(=O)CSc2nnc(CNc3c(C)cccc3C)n2C)c1 | 0.2 | – | – |
| Cc1ccc(C)c(NC(=O)CSc2nnc(CNc3c(C)cccc3C)n2C)c1 | 3.6 | – | – |
| O=C(CSc1ncc(-c2ccccc2)nn1)c1ccccc1 | 32.5 | – | – |
| CC(c1ccccc1)N1C(=O)c2ccc(C(=O)Nc3cc(Cl)ccc3C(=O)O)cc2C1=O (configuration not stated) | 0.002 | 1.4 | inhibition [2]: < 1%; inhibition [6]: < 1% |
| Cc1cc(C)c2oc(-c3ccc(C)c(NC(=O)c4cccc([N+](=O)[O-])c4)c3)nc2c1 | 0.0046 | 6.2 | inhibition [2]: < 1%; inhibition [6]: 30% |
| O=C(CSc1nnc(-c2ccccc2)c(-c2ccccc2)n1)c1ccccc1 | 2.5 | – | – |
| CCCCCCCSc1nnc(-c2ccc(OC)cc2)c(-c2ccc(OC)cc2)n1 | 45.4 | – | – |
| Cc1ccc(C)c(NC(=O)CSc2nnc(CNc3c(C)cccc3C)n2-c2ccccc2)c1 | 13.6 | – | – |
| Cn1c(=O)c(/C(=N/Nc2ccc([N+](=O)[O-])cc2[N+](=O)[O-])c2nnn[nH]2)c(O)c2ccccc21 | 1.7 | > 200 | – |
| Cc1cccc(C)c1NCc1nnc(SCc2ccc(Cl)cc2)n1-c1ccccc1 | 19.4 | – | – |
